Results as given in ChEMBL document CHEMBL1828513, “Overcoming human P-glycoprotein-dependent multidrug resistance with novel dihydro-β-agarofuran sesquiterpenes” (Eur J Med Chem, 2011).
pKi: −log10 of the molar value.

Columns and labels:
[1] = Intrinsic toxicity in mouse NIH/3T3 cells expressing human MDR1 assessed as cell growth at 10 uM relative to control; type: ADME, cell-based, NIH3T3; settings: read-out: Activity
Procedure, shortened: (§1)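 Parental NIH-3T3 and MDR1-G185-transfected cells were cultured in DMEM with 10% heat-inactivated FBS, 2 mM L-glutamine and penicillin/streptomycin. Cells were exposed to 10 µM compound. Growth is reported as percent of untreated control. Mean ± S.D. of three independent experiments in triplicate.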

[2] = biological target: T1, MDR1 (ABCB1, P-glycoprotein) (Homo sapiens, UniProt P08183); assay: (§2) Inhibition of human MDR1 expressed in mouse NIH-3T3 cells assessed as daunomycin efflux at 10 uM after 30 mins by flow cytometry; type: cell-based, NIH3T3; settings: mouse NIH-3T3 cells expressing human MDR1, probe daunomycin
[3] = biological target: T1, MDR1 (ABCB1, P-glycoprotein); assay: Inhibition of human MDR1 expressed in mouse NIH-3T3 cells assessed as daunomycin efflux at 10 uM after 30 mins by flow cytometry relative to control; type: cell-based, NIH3T3; settings: mouse NIH-3T3 cells expressing human MDR1, probe daunomycin, read-out: Imax
Procedure, shortened: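 Transfected MDR1-G185 NIH-3T3 cells were seeded 24 h prior at 10^5 cells/well. They were co-incubated 30 min at 37 °C in DMEM + 10% iFBS with 2 µM daunomycin and 10 µM sesquiterpene, then washed in ice-cold PBS, trypsinized and read by flow cytometry. Retention is expressed relative to 5 mM ortho-vanadate (100% Pgp inhibition). Mean ± S.D. of three independent experiments in triplicate.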

[4] = Intrinsic toxicity in wild type mouse NIH/3T3 cells assessed as cell growth at 10 uM relative to control; type: cell-based, NIH3T3; settings: wild type NIH/3T3 cells, read-out: Activity; procedure, shortened: as §1
[5] = biological target: T2, ATP-dependent translocase ABCB1 (Homo sapiens, UniProt P08183); assay: Inhibition of human MDR1 expressed in mouse NIH-3T3 cells assessed as daunomycin efflux after 30 mins by flow cytometry; type: cell-based, NIH3T3
Procedure, shortened: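 MDR1-G185-transfected NIH-3T3 cells in log phase were seeded 24 h beforehand at 10^5 cells/well. They were incubated 30 min at 37 °C in DMEM + 10% iFBS with 2 µM daunomycin and varied sesquiterpene concentrations, washed in ice-cold PBS, trypsinized, and read for single-cell fluorescence by flow cytometry.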

[6] = biological target: T2, ATP-dependent translocase ABCB1; assay: as §2; type: cell-based, NIH3T3; settings: nih3t3, 0.5 h, 10 µM

T2 sequence (P08183 whole entry): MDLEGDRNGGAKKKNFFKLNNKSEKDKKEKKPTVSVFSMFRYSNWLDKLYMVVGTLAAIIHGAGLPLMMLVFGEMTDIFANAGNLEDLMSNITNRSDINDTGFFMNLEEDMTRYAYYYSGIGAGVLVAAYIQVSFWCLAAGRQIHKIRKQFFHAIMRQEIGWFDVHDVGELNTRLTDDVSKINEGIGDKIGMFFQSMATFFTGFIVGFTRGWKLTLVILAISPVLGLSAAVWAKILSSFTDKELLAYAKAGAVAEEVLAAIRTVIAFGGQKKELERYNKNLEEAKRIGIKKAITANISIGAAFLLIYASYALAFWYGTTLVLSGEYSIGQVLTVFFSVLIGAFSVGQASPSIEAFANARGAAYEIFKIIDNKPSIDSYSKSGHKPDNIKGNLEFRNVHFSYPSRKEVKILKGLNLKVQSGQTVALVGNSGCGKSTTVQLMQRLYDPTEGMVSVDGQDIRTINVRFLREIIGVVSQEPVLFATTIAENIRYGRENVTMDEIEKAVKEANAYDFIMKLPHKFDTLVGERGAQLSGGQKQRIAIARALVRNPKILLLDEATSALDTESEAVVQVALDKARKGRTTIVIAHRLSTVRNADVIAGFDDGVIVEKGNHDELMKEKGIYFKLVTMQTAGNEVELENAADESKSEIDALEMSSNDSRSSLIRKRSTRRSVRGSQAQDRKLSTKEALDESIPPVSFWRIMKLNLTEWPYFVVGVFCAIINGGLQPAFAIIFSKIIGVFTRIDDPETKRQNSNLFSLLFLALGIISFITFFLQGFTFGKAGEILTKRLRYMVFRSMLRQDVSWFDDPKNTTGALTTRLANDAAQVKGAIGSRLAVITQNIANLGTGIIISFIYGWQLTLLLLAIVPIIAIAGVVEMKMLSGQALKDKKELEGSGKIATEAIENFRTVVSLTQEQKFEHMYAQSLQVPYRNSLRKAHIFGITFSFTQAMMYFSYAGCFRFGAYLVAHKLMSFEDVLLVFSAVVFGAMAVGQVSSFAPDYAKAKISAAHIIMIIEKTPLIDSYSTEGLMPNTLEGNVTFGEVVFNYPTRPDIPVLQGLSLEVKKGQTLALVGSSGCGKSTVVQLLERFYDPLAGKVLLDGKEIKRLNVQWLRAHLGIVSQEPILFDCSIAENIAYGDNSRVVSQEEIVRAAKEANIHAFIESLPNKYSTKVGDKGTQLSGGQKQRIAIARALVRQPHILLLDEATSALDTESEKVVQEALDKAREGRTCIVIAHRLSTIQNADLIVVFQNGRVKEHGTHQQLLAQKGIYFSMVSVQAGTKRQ
T1 sequence (P08183 whole entry): as above

| SMILES | inhibition at 0.5 h, 10 µM [2] [%] | inhibition at 0.5 h, 10 µM [3] [%] | pKi [5] | inhibition (INH) [6] | viability at 10 µM [1] [%] | viability at 10 µM [4] [%] |
| --- | --- | --- | --- | --- | --- | --- |
| CC(=O)OC[C@]12[C@@H](OC(=O)c3ccoc3)C[C@@H]3[C@@H](OC(=O)c4ccccc4)[C@]1(OC3(C)C)[C@@](C)(O)C[C@H](OC(=O)c1ccccc1)[C@@H]2OC(C)=O | 70 | > 90 | 6.47 | – | 84.3 | 82.1 |
| CC(=O)OC[C@]12[C@@H](OC(=O)c3ccccc3)C[C@@H]3[C@@H](OC(=O)c4ccccc4)[C@]1(OC3(C)C)[C@@](C)(O)C[C@H](O)[C@@H]2OC(C)=O | 70 | > 90 | 6.33 | – | 105 | 84.4 |
| CC(=O)OC[C@]12[C@@H](OC(=O)c3ccccc3)C[C@@H]3[C@@H](OC(=O)c4ccccc4)[C@]1(OC3(C)C)[C@@](C)(O)C[C@H](OC(C)=O)[C@@H]2OC(C)=O | 70 | > 90 | 6.41 | – | 77.2 | 76.7 |
| CC(=O)O[C@H]1[C@@H](OC(=O)c2ccccc2)C[C@](C)(O)[C@]23OC(C)(C)[C@H](C[C@H](OC(=O)c4ccoc4)[C@]12C)[C@H]3OC(=O)c1ccccc1 | 70 | > 90 | 6.42 | – | 98 | 108 |
| CC(=O)O[C@H]1[C@H](OC(=O)c2ccoc2)[C@@]2(C)[C@@H](OC(=O)c3ccccc3)C[C@@H]3C[C@]2(OC3(C)C)[C@@](C)(O)[C@H]1OC(C)=O | – | – | – | Active | – | – |
| CC(=O)O[C@@H]1[C@H](OC(C)=O)[C@@H](C)[C@@]23C[C@@H](C[C@H](OC(=O)c4ccccc4)[C@]2(C)[C@H]1OC(=O)c1ccoc1)C(C)(C)O3 | 70 | > 90 | 6.19 | – | 92.4 | 91.8 |
| CC(=O)O[C@@H]1C[C@](C)(O)[C@@]23C[C@@H](C[C@H](OC(=O)c4ccccc4)[C@]2(C)[C@H]1OC(=O)c1ccoc1)C(C)(C)O3 | – | – | – | Active | – | – |
| CC(=O)O[C@@H]1C[C@](C)(O)[C@@]23C[C@@H](C[C@H](OC(=O)c4ccoc4)[C@]2(C)[C@H]1OC(=O)c1ccoc1)C(C)(C)O3 | – | – | – | Active | – | – |
| CC(=O)O[C@@H]1C[C@](C)(O)[C@@]23C[C@@H](C[C@H](OC(=O)/C=C/c4ccccc4)[C@]2(C)[C@H]1OC(=O)c1ccoc1)C(C)(C)O3 | 70 | > 90 | 6.24 | – | 100 | 86 |
| CC(=O)O[C@@H]1C[C@@H](C)[C@@]23C[C@@H](C[C@H](OC(=O)c4ccccc4)[C@]2(C)[C@H]1OC(=O)c1ccoc1)C(C)(C)O3 | – | – | – | Active | – | – |
| CC1(C)O[C@]23C[C@H]1C[C@H](OC(=O)c1ccccc1)[C@]2(C)[C@@H](OC(=O)c1ccoc1)CC[C@]3(C)O | – | – | – | Active | – | – |
| COc1ccc(CCN(C)CCCC(C#N)(c2ccc(OC)c(OC)c2)C(C)C)cc1OC (centres undefined) | – | – | – | – | 79.2 | – |

Further lines, with some results ahead:

| inhibition at 0.5 h, 10 µM [2] [%] | inhibition at 0.5 h, 10 µM [3] [%] | pKi [5] | inhibition (INH) [6] | SMILES | viability at 10 µM [1] [%] | viability at 10 µM [4] [%] |
| --- | --- | --- | --- | --- | --- | --- |
| 70 | > 90 | 6.23 | – | CC(=O)OC[C@]12[C@@H](OC(=O)c3ccoc3)C[C@@H]3[C@@H](OC(=O)c4ccccc4)[C@]1(OC3(C)C)[C@@](C)(O)C[C@H](OC(C)=O)[C@@H]2OC(C)=O | 87.8 | 92.4 |
| – | – | – | Active | CC(=O)OC[C@]12[C@@H](OC(=O)c3ccoc3)C[C@@H]3[C@@H](OC(=O)c4ccccc4)[C@]1(OC3(C)C)[C@@](C)(O)C[C@H](O)[C@@H]2OC(C)=O | – | – |
| – | – | – | Active | CC(=O)OC[C@]12[C@@H](OC(=O)c3ccoc3)C[C@@H]3[C@@H](OC(C)=O)[C@]1(OC3(C)C)[C@@](C)(O)C[C@H](OC(C)=O)[C@@H]2OC(C)=O | – | – |
| 70 | > 90 | 6.29 | – | CC(=O)OC[C@]12[C@@H](OC(=O)c3ccoc3)C[C@@H]3[C@@H](OC(=O)c4ccoc4)[C@]1(OC3(C)C)[C@@](C)(O)C[C@H](OC(C)=O)[C@@H]2OC(C)=O | 82.9 | 92 |
| – | – | – | Active | CC(=O)OC[C@]12[C@@H](OC(=O)c3ccccc3)C[C@@H]3[C@@H](OC(C)=O)[C@]1(OC3(C)C)[C@@](C)(O)C[C@H](OC(C)=O)[C@@H]2OC(C)=O | – | – |
